# Reference: article PMC9614283 (Journal of medicinal chemistry, 2017)
# Assays:
# [1] = target: human recombinant PDE5A1 (Homo sapiens, UniProt O76074); experiment: PDE5 fluorescent; type: biochemical
# Summary of the method: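 Reactions ran 60 min at room temperature with 0.1-0.45 ng PDE5, 100 nM FAM-cGMP or FAM-cAMP substrate and test compound. Binding agent was then added for 60 min at room temperature, and fluorescence was read at ex 485/em 528 nm and converted to polarisation. Each concentration was run in duplicate. Activity was normalised between no compound (100%) and no enzyme and no compound (0%). IC50 came from sigmoidal non-linear regression; values are average ± S.E.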
# [2] = target: T1, PDE6C (Homo sapiens, UniProt P51160); conditions: read-out: PDE6C IC50; recombinant human enzyme; cited from earlier work
# [3] = test system: cGMP levels in the hippocampus of mice; conditions: dosed at 3 mg/kg; cited from earlier work
# [4] = test system: AD mouse models; conditions: pharmacological treatment of two different AD mouse models; cited from earlier work
# [5] = test system: cGMP levels in the hippocampus of mice; experiment: Hippocampal cGMP levels after foot shock; type: in vivo; conditions: WT mice, 3 mg/kg ip, 180 s after foot shock; not significant (p = 0.097)
# Summary of the method: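 Male and female C57Bl6 mice, 2-3 months old (20-25 g), received 3 mg/kg i.p. in 2% DMSO & 2% Tween, or vehicle alone. Foot shock was given 30 min later. Mice were killed by cervical dislocation and decapitation 10 s, 1 min or 3 min after shock. Hippocampi were snap-frozen. cGMP was measured by enzyme immunoassay in duplicate and normalised to BCA protein. n=3 per group; t-test/2-way ANOVA.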
# [6] = test system: hippocampal long-term potentiation (LTP); experiment: Hippocampal slice LTP electrophysiology, acute bath perfusion; type: cell-based, mice; conditions: 50 nM bath perfusion
# [7] = target: T1, PDE6C; experiment: PDE6 fluorescent; type: biochemical; conditions: PDE6C vs PDE5A1
# T1 sequence (P51160 whole entry): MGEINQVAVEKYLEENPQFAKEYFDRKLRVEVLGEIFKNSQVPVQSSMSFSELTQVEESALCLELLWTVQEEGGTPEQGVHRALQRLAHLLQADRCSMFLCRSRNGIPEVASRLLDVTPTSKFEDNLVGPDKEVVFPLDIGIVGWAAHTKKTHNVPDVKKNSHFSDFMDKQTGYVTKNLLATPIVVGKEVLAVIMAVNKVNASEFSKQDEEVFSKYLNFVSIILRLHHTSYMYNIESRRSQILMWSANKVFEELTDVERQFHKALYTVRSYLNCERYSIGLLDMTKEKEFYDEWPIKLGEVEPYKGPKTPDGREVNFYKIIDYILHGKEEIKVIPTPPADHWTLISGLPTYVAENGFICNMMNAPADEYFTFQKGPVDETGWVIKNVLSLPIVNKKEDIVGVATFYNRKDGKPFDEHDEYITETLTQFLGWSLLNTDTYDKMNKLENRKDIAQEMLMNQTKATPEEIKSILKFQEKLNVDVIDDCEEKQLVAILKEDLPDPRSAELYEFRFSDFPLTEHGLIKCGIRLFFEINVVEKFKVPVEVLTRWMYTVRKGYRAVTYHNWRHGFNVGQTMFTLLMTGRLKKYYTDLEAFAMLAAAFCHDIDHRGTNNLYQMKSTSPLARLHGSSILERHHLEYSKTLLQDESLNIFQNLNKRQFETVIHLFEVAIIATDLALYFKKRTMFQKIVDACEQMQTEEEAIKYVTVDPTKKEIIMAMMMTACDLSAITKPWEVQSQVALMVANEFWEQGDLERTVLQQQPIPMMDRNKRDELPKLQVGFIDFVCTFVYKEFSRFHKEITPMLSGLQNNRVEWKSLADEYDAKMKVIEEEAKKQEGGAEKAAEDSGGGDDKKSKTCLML
compound,measurement,setting,value
"COc1ccc(CNc2c3c(nc4ccccc24)CCN(C(C)=O)C3)cc1Cl [17a, 1-(10-((3-Chloro-4-methoxybenzyl)amino)-3,4-dihydrobenzo[b][1,6]naphthyridin-2(1H)-yl)ethan-1-one]",IC50,[1],110 ± 3.3 nM
COc1ccc(CNc2c(CO)cnc3c(C4CC4)cc(C#N)cc23)cc1Cl [compound 1],IC50,[2],339 nM
same,cGMP in the hippocampus of mice,[3],elevation
same,learning and memory,[4],rescues learning and memory
"COc1ccc(CNc2c3c(nc4ccc(C#N)cc24)CCN(C(C)=O)C3)cc1Cl [compound 6c, 2-Acetyl-10-[(3-chloro-4-methoxybenzyl)amino]-1,2,3,4-tetrahydrobenzo[b][1,6]naphthyridine-8-carbonitrile]",increase of hippocampal cGMP levels,[5],slight increase
same,effect on LTP in WT slices,[6],did not have any effect
"CCN1Cc2nc3ccc(C#N)cc3c(NCc3ccc(OC)c(Cl)c3)c2C1=O [compound 24a, 9-((3-Chloro-4-methoxybenzyl)amino)-2-ethyl-1-oxo-2,3-dihydro-1H-pyrrolo[3,4-b]quinoline-7-carbonitrile]",selectivity for PDE5 versus PDE6,[7],~ 100 fold
